# Legend:
# [1] = Clearance in Beagle dog at 0.5 mg/kg, iv; format: ADME, organism-based, Canis lupus familiaris; design: dose 0.5 mg/kg, route intravenous; conditions: in vivo
# Summary of the method: (§1)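 Single intravenous dose in 10% N,N-dimethylacetamide, 10% ethanol, 30% propylene glycol, 50% water: 1 mg/kg mouse; 0.5 mg/kg rat, beagle dog, cynomolgus monkey. Plasma clearance also given as percent of hepatic blood flow.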
# [2] = Mean residence time in cynomolgus monkey at 0.5 mg/kg, iv; format: ADME, organism-based, Macaca fascicularis; design: dose 0.5 mg/kg, route intravenous; conditions: in vivo; summary of the method: as §1
# [3] = Clearance in mouse at 1 mg/kg, iv; format: ADME, organism-based; design: dose 1 mg/kg, route intravenous; conditions: in vivo; summary of the method: as §1
# [4] = Apparent oral bioavailability in cynomolgus monkey at 2 mg/kg; format: ADME, organism-based, Macaca fascicularis; conditions: in vivo, read-out: Fapp
# [5] = Apparent oral bioavailability in mouse at 5 mg/kg; format: ADME, organism-based; conditions: in vivo, read-out: Fapp
# [6] = Clearance in cynomolgus monkey at 0.5 mg/kg, iv; format: ADME, organism-based, Macaca fascicularis; design: dose 0.5 mg/kg, route intravenous; conditions: in vivo; summary of the method: as §1
# [7] = Mean residence time in Beagle dog at 0.5 mg/kg, iv; format: ADME, organism-based, Canis lupus familiaris; design: dose 0.5 mg/kg, route intravenous; conditions: in vivo; summary of the method: as §1
# [8] = Apparent oral bioavailability in Beagle dog at 2 mg/kg; format: ADME, organism-based, Canis lupus familiaris; conditions: in vivo, read-out: Fapp
# PBL [9] = test: Toxicity in human PBL assessed as chromosomal aberrations at 7.81 to 1000 ug/mL in the presence of S9; format: cell-based
# Summary of the method: (§2)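 Cultured human peripheral blood lymphocytes exposed at 7.81–1000 μg/mL, with and without S9 metabolic activation; chromosomal aberrations scored.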
# [10] = Mean residence time in mouse at 1 mg/kg, iv; format: ADME, organism-based; design: dose 1 mg/kg, route intravenous; conditions: in vivo; summary of the method: as §1
# PBL [11] = test: Toxicity in human PBL assessed as chromosomal aberrations at 7.81 to 1000 ug/mL; format: cell-based; summary of the method: as §2
# [12] = target: T1, C-X-C chemokine receptor type 3 (Homo sapiens, UniProt P49682); test: Displacement of [125I]-IP-10 from CXCR3 in presence of 100% human serum
# T1 sequence (P49682 whole entry): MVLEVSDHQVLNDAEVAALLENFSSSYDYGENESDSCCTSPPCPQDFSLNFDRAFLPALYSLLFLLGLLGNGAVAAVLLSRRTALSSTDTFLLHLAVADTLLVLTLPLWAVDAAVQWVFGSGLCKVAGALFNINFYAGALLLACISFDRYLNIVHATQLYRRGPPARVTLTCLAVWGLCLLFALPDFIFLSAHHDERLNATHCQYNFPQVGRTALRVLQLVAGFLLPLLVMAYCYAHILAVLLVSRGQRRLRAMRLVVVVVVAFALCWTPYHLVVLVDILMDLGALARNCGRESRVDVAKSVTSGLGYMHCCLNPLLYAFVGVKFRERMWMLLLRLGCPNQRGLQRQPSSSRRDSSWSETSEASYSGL
# [13] = target: T1, C-X-C chemokine receptor type 3; test: Displacement of [125I]-IP-10 from CXCR3
# Blood [14] = test: Drug level in C57BL/6 mouse blood at 10 mg/kg, sc after 1 hr; format: ADME, organism-based; design: dose 10 mg/kg, route subcutaneous; conditions: in vivo
# Summary of the method: (§3)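 C57BL/6 mice given bleomycin intra-tracheally and dosed subcutaneously by osmotic mini-pump for 6 days; plasma collected to measure drug level, reported 1 h post dose.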
# [15] = target: T2, C-X-C chemokine receptor type 3 (Mus musculus, UniProt O88410); test: Receptor occupancy of CXCR3 in mouse whole blood assessed as inhibition of ITAC binding by fluorescence quenching based FACS analysis
# T2 sequence (O88410 whole entry): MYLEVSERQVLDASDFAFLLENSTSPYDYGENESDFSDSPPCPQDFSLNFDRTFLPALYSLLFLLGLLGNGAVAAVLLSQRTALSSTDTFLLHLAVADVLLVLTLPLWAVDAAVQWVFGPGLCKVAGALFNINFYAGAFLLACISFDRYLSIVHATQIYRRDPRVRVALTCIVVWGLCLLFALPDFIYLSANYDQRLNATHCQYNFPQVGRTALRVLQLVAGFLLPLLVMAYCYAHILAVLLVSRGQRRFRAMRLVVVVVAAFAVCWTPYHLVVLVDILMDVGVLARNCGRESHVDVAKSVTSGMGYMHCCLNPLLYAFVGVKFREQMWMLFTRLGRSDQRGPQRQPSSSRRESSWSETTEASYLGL
# Blood [16] = test: Drug level in C57BL/6 mouse blood at 1 mg/kg, sc after 1 hr; format: ADME, organism-based; design: dose 1 mg/kg, route subcutaneous; conditions: in vivo; summary of the method: as §3
# [17] = Permeability of the compound at pH 5 to 7.4 by PAMPA; format: ADME; conditions: read-out: permeability
# Summary of the method: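 PAMPA permeability measured across pH 5 to 7.4.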
# Cytochrome P450 3A4 = Cytochrome P450 3A4 (Homo sapiens, UniProt P08684); test: Time dependent inhibition of CYP3A4; format: ADME
# Sequence of Cytochrome P450 3A4 (P08684 whole entry): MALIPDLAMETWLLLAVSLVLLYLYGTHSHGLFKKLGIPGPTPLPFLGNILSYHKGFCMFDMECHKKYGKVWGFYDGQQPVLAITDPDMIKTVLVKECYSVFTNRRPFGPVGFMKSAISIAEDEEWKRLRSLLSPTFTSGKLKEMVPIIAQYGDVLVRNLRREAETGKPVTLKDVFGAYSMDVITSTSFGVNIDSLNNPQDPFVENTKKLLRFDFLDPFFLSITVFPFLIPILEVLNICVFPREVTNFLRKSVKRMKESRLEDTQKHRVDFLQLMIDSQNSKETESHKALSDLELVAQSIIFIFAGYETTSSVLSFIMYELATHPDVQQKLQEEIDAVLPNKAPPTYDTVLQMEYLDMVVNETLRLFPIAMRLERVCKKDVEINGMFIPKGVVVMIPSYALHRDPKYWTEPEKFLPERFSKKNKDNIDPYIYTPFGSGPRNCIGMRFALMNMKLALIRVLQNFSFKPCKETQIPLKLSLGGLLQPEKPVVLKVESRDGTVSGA
Compound,IC50 [12],IC50 [13],Activity (PBL [9]),Activity (PBL [11]),also measured
CCS(=O)(=O)CCN(C(=O)Cc1ccc(F)c(C(F)(F)F)c1)[C@H](C)c1nc2ncccc2c(=O)n1-c1ccc(C#N)cc1,,,Toxic,Toxic,clearance [1]: 1 L/h/kg; MRT [2]: 1.7 h; clearance [3]: 0.35 L/h/kg; bioavailability [4]: 13%; bioavailability [5]: 17%; clearance [6]: 0.74 L/h/kg; MRT [7]: 1.2 h; bioavailability [8]: 69%; MRT [10]: 0.7 h
CCS(=O)(=O)CCN(C(=O)Cc1ccc(F)c(C(F)(F)F)c1)[C@H](C)c1nc2ccccn2c(=O)c1-c1ccc(C#N)cc1,,,Toxic,Toxic,
CCOc1ccc(-n2c([C@@H](C)N(Cc3cccnc3)C(=O)Cc3ccc(OC(F)(F)F)cc3)nc3ncccc3c2=O)cc1,,,,,Drug uptake (Blood [14]): 2.3 mg/kg; IC50 [15]: 1.9 µM; Drug uptake (Blood [16]): 0.16 µM
CCS(=O)(=O)CCN(C(=O)Cc1ccc(F)c(C(F)(F)F)c1)[C@H](C)c1nc2ncccc2c(=O)n1-c1ccc(Cl)cc1,0.022 µM,0.006 µM,Non-toxic,Non-toxic,
CCOc1ccc(-n2c([C@@H](C)N(Cc3ccc[n+]([O-])c3)C(=O)Cc3ccc(OC(F)(F)F)cc3)nc3ncccc3c2=O)cc1,0.014 µM,0.007 µM,,,
CCS(=O)(=O)CCN(C(=O)Cc1ccc(F)c(C(F)(F)F)c1)[C@H](C)c1nc2ccccn2c(=O)c1-c1ccc(O)cc1,,,,,TDI (Cytochrome P450 3A4): Active
CCOc1ccc(-n2c([C@@H](C)N(CCS(=O)(=O)CC)C(=O)Cc3ccc(F)c(C(F)(F)F)c3)nc3ncccc3c2=O)cc1,,,,,TDI (Cytochrome P450 3A4): Not Active
CCS(=O)(=O)CCN(C(=O)Cc1ccc(C(F)(F)F)c(F)c1)[C@H](C)c1nc2ncccc2c(=O)n1-c1ccc(C#N)cc1,,,Toxic,Toxic,

# Continued, in another order:
IC50 [12],IC50 [13],Compound,Activity (PBL [9]),Activity (PBL [11]),also measured
0.015 µM,0.007 µM,C[C@H](c1nc2ncccc2c(=O)n1-c1ccc(C#N)cc1)N(CC1CCS(=O)(=O)CC1)C(=O)Cc1ccc(C(F)(F)F)c(F)c1,Toxic,Toxic,
0.058 µM,0.047 µM,CCS(=O)(=O)CCN(C(=O)Cc1ccc(C(F)(F)F)c(F)c1)[C@H](C)c1nc2ncccc2c(=O)n1-c1ccc(F)cc1,Non-toxic,Non-toxic,Papp [17]: 8 nm/s
0.022 µM,0.007 µM,C[C@H](c1nc2ncccc2c(=O)n1-c1ccc(F)cc1)N(CC1CCS(=O)(=O)CC1)C(=O)Cc1ccc(C(F)(F)F)c(F)c1,Non-toxic,Non-toxic,
0.029 µM,0.013 µM,C[C@H](c1nc2ncccc2c(=O)n1-c1ccc(C#N)cc1)N(CCS(C)(=O)=O)C(=O)Cc1ccc(F)c(C(F)(F)F)c1,Toxic,Toxic,
